Here are results for ten substances from article PMC5760440 (Journal of immunology (Baltimore, Md. : 1950), 2017).

Ends that are not written are not given here.

The test system of one assay is A/J mice. Description: Induction of myocarditis by immunization with SERCA2a peptides, histology. It is filed as in vivo, mouse. The following applies: individual peptide/CFA + PT; for Total inflammatory foci (Mean ± SEM): day 21, H&E heart sections; for Severity of lesions, Atria, Number of animals affected (%), Mild / Severity of lesions, Ventricle, Number of animals affected (%), Mild / Severity of lesions, Atria, Number of animals affected (%), Normal / Severity of lesions, Ventricle, Number of animals affected (%), Normal / Severity of lesions, Atria, Number of animals affected (%), Severe / Severity of lesions, Ventricle, Number of animals affected (%), Severe: day 21, H&E; for Severity of lesions, Atria, Number of animals affected (%), Mild / Severity of lesions, Ventricle, Number of animals affected (%), Mild: mild = 1–5 foci; for Severity of lesions, Atria, Number of animals affected (%), Normal / Severity of lesions, Ventricle, Number of animals affected (%), Normal: normal = 0 foci; for Severity of lesions, Atria, Number of animals affected (%), Severe / Severity of lesions, Ventricle, Number of animals affected (%), Severe: severe = 26 foci and above. The method in brief:
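Mice got peptide/CFA emulsion (M. tuberculosis H37RA extract 5 mg/ml), 50–100 μg individual peptide, s.c. at inguinal and sternum sites on days 0 and 7. Pertussis toxin 100 ng/mouse i.p. on days 0 and 2. Controls: untreated, CFA+PT. Organs harvested day 21, formalin-fixed, 5 μm H&E sections ~150 μm apart. Blinded foci counts scored 0 / 1–5 / 6–25 / ≥26.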

The next assay deals with LNCs. Description: Cytokine secretion by restimulated LNCs, cytokine bead array. The assay is classed as cell-based, mouse. To be noted: supernatants of LNCs from mice immunized with the named peptide (Fig. S2c).

Turning to “SERCA2a 31-50: N-terminally acetylated 20-mer peptide of SERCA2a, residues 31-50 (Ac-KLKERWGSNELPAEEGKTLL; UniProt P16615 31-50, looked up, fragment)”, the “Total inflammatory foci (Mean ± SEM)” value in the assay on A/J mice (SEM) is given as 8.00 ± 0.00. Moreover, in the assay on A/J mice, the “Severity of lesions, Atria, Number of animals affected (%), Mild” value (“Severity of lesions, Atria … (%), Mild” for short) is given as 0 (0) %; the “Severity of lesions, Ventricle, Number of animals affected (%), Mild” value (“Severity of lesions, Ventricle … (%), Mild” for short) is recorded as 0 (0) %; the “Severity of lesions, Atria, Number of animals affected (%), Normal” value (from here on “Severity of lesions, Atria … (%), Normal”) was determined as 5; the “Severity of lesions, Ventricle, Number of animals affected (%), Normal” value (“Severity of lesions, Ventricle … (%), Normal” below) was found to be 4. In the assay with A/J mice, the “Severity of lesions, Atria, Number of animals affected (%), Severe” value (shortened to “Severity of lesions, Atria … (%), Severe”) is reported as 0 (0) % and the “Severity of lesions, Ventricle, Number of animals affected (%), Severe” value (“Severity of lesions, Ventricle … (%), Severe” for short) is given as 0 (0) %. Moreover, in the assay with LNCs, the “Cytokine pattern of peptides inducing mild disease” value was “produced mainly IFN-γ”.
Consider “SERCA2a 161-180: N-terminally acetylated 20-mer peptide of SERCA2a, residues 161-180 (Ac-ADIRLTSIKSTTLRVDQSIL; UniProt P16615 161-180, looked up, fragment)”, for which, in the assay on A/J mice (SEM), the “Total inflammatory foci (Mean ± SEM)” value is given as 2.50 ± 0.64. Further, in the assay with A/J mice, the “Severity of lesions, Ventricle … (%), Mild” value was 3 (30) %; the “Severity of lesions, Atria … (%), Normal” value stood at 6; the “Severity of lesions, Ventricle … (%), Normal” value came out at 7; the “Severity of lesions, Atria … (%), Severe” value is given as 0 (0) %. Moreover, the “Severity of lesions, Ventricle … (%), Severe” value in the assay with A/J mice was 0 (0) %. Besides, in the assay on LNCs, the “Cytokine pattern of peptides inducing mild disease” value was “underproduction of both IFN-γ and IL-17A”.
As to “SERCA2a 171-190: N-terminally acetylated 20-mer peptide of SERCA2a, residues 171-190 (Ac-TTLRVDQSILTGESVSVIKH; UniProt P16615 171-190, looked up, fragment)”, the “Total inflammatory foci (Mean ± SEM)” value in the assay on A/J mice (SEM) is reported as 2.00 ± 0.00. In the assay on A/J mice, the “Severity of lesions, Atria … (%), Mild” value is 1 (20) %; the “Severity of lesions, Ventricle … (%), Mild” value was 1 (20) %; the “Severity of lesions, Atria … (%), Normal” value is given as 4; the “Severity of lesions, Ventricle … (%), Normal” value was 4. For the same substance, in the assay on A/J mice, the “Severity of lesions, Atria … (%), Severe” value is 0 (0) % and the “Severity of lesions, Ventricle … (%), Severe” value is 0 (0) %.
“SERCA2a 311-330: N-terminally acetylated 20-mer peptide of SERCA2a, residues 311-330 (Ac-LPAVITTCLALGTRRMAKKN; UniProt P16615 311-330, looked up, fragment)”: in the assay with A/J mice, the “Total inflammatory foci (Mean ± SEM)” value was 0; the “Severity of lesions, Atria … (%), Mild” value is 0 (0) %; the “Severity of lesions, Ventricle … (%), Mild” value is 0 (0) %; the “Severity of lesions, Atria … (%), Normal” value was 5. Further, in the assay with A/J mice, the “Severity of lesions, Ventricle … (%), Normal” value was 5; the “Severity of lesions, Atria … (%), Severe” value is recorded as 0 (0) %; the “Severity of lesions, Ventricle … (%), Severe” value is recorded as 0 (0) %.
As to “SERCA2a 471-490: N-terminally acetylated 20-mer peptide of SERCA2a, residues 471-490 (Ac-CNSVIKQLMKKEFTLEFSRD; UniProt P16615 471-490, looked up, fragment)”, in the assay with A/J mice, the “Total inflammatory foci (Mean ± SEM)” value is listed as 0; the “Severity of lesions, Atria … (%), Mild” value is 0 (0) %; the “Severity of lesions, Ventricle … (%), Mild” value was 0 (0) %; the “Severity of lesions, Atria … (%), Normal” value is 5. For the same substance, in the assay on A/J mice, the “Severity of lesions, Ventricle … (%), Normal” value was found to be 5; the “Severity of lesions, Atria … (%), Severe” value is 0 (0) %; the “Severity of lesions, Ventricle … (%), Severe” value is listed as 0 (0) %.
In the case of “SERCA2a 481-500: N-terminally acetylated 20-mer peptide of SERCA2a, residues 481-500 (Ac-KEFTLEFSRDRKSMSVYCTP; UniProt P16615 481-500, looked up, fragment)”, in the assay with A/J mice, the “Total inflammatory foci (Mean ± SEM)” value was found to be 0; the “Severity of lesions, Atria … (%), Mild” value was 0 (0) %; the “Severity of lesions, Ventricle … (%), Mild” value was 0 (0) %; the “Severity of lesions, Atria … (%), Normal” value came out at 5. Moreover, in the assay with A/J mice, the “Severity of lesions, Ventricle … (%), Normal” value is reported as 5; the “Severity of lesions, Atria … (%), Severe” value is reported as 0 (0) %; the “Severity of lesions, Ventricle … (%), Severe” value is reported as 0 (0) %.
With “SERCA2a 591-610: N-terminally acetylated 20-mer peptide of SERCA2a, residues 591-610 (Ac-TFVGCVGMLDPPRIEVASSV; UniProt P16615 591-610, looked up, fragment)”, in the assay with A/J mice, the “Total inflammatory foci (Mean ± SEM)” value is recorded as 0; the “Severity of lesions, Atria … (%), Mild” value is 0 (0) %; the “Severity of lesions, Ventricle … (%), Mild” value is on record as 0 (0) %; the “Severity of lesions, Atria … (%), Normal” value is given as 5. In addition, in the assay on A/J mice, the “Severity of lesions, Ventricle … (%), Normal” value was determined as 5; the “Severity of lesions, Atria … (%), Severe” value was 0 (0) %; the “Severity of lesions, Ventricle … (%), Severe” value is listed as 0 (0) %.
Consider “SERCA2a 601-620: N-terminally acetylated 20-mer peptide of SERCA2a, residues 601-620 (Ac-PPRIEVASSVKLCRQAGIRV; UniProt P16615 601-620, looked up, fragment)”, for which, in the assay with A/J mice, the “Total inflammatory foci (Mean ± SEM)” value is 0; the “Severity of lesions, Atria … (%), Mild” value is 0 (0) %; the “Severity of lesions, Ventricle … (%), Mild” value is reported as 0 (0) %; the “Severity of lesions, Atria … (%), Normal” value was determined as 5. In addition, in the assay on A/J mice, the “Severity of lesions, Ventricle … (%), Normal” value was determined as 5; the “Severity of lesions, Atria … (%), Severe” value was 0 (0) %; the “Severity of lesions, Ventricle … (%), Severe” value is 0 (0) %.
As to “SERCA2a 821-840: N-terminally acetylated 20-mer peptide of SERCA2a, residues 821-840 (Ac-RNPKEPLISGWLFFRYLAIG; UniProt P16615 821-840, looked up, fragment)”, in the assay with A/J mice, the “Total inflammatory foci (Mean ± SEM)” value is given as 0; the “Severity of lesions, Atria … (%), Mild” value is 0 (0) %; the “Severity of lesions, Ventricle … (%), Mild” value is listed as 0 (0) %; the “Severity of lesions, Atria … (%), Normal” value was 5. Also, in the assay on A/J mice, the “Severity of lesions, Ventricle … (%), Normal” value amounted to 5; the “Severity of lesions, Atria … (%), Severe” value is recorded as 0 (0) %; the “Severity of lesions, Ventricle … (%), Severe” value is listed as 0 (0) %.
For “SERCA2a 951-970: N-terminally acetylated 20-mer peptide of SERCA2a, residues 951-970 (Ac-PLPLIFQITPLNVTQWLMVL; UniProt P16615 951-970, looked up, fragment)”, the “Total inflammatory foci (Mean ± SEM)” value with A/J mice (SEM) is on record as 40.00 ± 39.00. Further, in the assay on A/J mice, the “Severity of lesions, Atria … (%), Mild” value is 1 (10) %; the “Severity of lesions, Ventricle … (%), Mild” value is given as 0 (0) %; the “Severity of lesions, Atria … (%), Normal” value stood at 8; the “Severity of lesions, Ventricle … (%), Normal” value came out at 9. In addition, in the assay with A/J mice, the “Severity of lesions, Atria … (%), Severe” value is recorded as 1 (10) % and the “Severity of lesions, Ventricle … (%), Severe” value was 1 (10) %.
